{"data": "Measurements from different studies", "organism": "Klebsiella pneumoniae", "effect on": "microbial growth"}
{"Compound": "CCn1cc(C(=O)O)c(=O)c2ccc(C)nc21", "assay": "broth dilution", "test system": "ATCC700603", "MIC": "80 µM"}
{"Compound": "O=C(O)c1cn(C2CC2)c2cc(N3CCNCC3)c(F)cc2c1=O", "assay": "broth dilution", "setting": "24 h", "MIC": "0.57 µM"}
{"Compound": "NC[C@H]1O[C@H](O[C@H]2[C@H](O)[C@@H](O[C@H]3O[C@H](CO)[C@@H](O)[C@H](N)[C@H]3O)[C@H](N)C[C@@H]2N)[C@H](N)C[C@@H]1O", "MIC": "0.5 to 1 µg/mL"}
{"Compound": "CN(C)Cc1ccc2c(N(C)C)c3c(c(O)c2c1)C(=O)C1=C(O)[C@]2(O)C(=O)C(C(N)=O)=C(O)[C@@H](N(C)C)[C@@H]2C[C@@H]1C3", "assay": "broth dilution", "test system": "ATCC13883", "MIC": "4 µg/mL"}
{"Compound": "Cc1c(CN(C)C(=O)/C=C/c2cnc3c(c2)CC(CCN)C(=O)N3)oc2ccccc12.Cl (centres unmarked)", "assay": "broth dilution", "test system": "BAA2473", "MIC": "16 µg/mL"}
{"Compound": "CN(C)c1ccc(-c2ccc3cc4c(c(O)c3c2)C(=O)C2=C(O)[C@]3(O)C(=O)C(C(N)=O)=C(O)[C@@H](N(C)C)[C@@H]3C[C@@H]2C4)cc1", "assay": "broth dilution", "test system": "ATCC13883", "MIC": "32 µg/mL"}
{"Compound": "C/C(=C\\c1ccc(C#N)cc1)C(=O)Nc1ccc(C(=O)N[C@@H](CC(N)=O)C(=O)Nc2ccc(C(=O)Nc3ccc(C(=O)Nc4ccc(C(=O)O)cc4)c(O)c3OC(C)C)cc2)cc1", "test system": "DSM30104", "MIC": "> 64 µg/mL"}
{"Compound": "CC(C)(O/N=C(\\C(=O)N[C@@H]1C(=O)N2C(C(=O)[O-])=C(C[n+]3ccccc3)CS[C@H]12)c1csc(N)n1)C(=O)O", "setting": "18 h, clinical isolate", "MIC": "> 128 µg/mL"}
{"Compound": "Cn1c(SCc2ccc(Cl)cc2)nnc1-c1cncc(C#Cc2ccccc2)c1", "MIC": "≥ 20 µg/mL"}
{"Compound": "C=C[C@]1(C)C[C@@H](OC(=O)CS[C@@H]2C[C@H]3CC[C@@H](C2)N3C)[C@]2(C)[C@H](C)CC[C@]3(CCC(=O)[C@H]32)[C@@H](C)[C@@H]1O", "assay": "broth dilution", "test system": "ATCC700603", "MIC": "160 µM"}
{"Compound": "NCCCNC1CCCCc2c1[nH]c1ccc(Br)cc21 (centres unmarked)", "assay": "broth dilution", "test system": "ATCC10031", "MIC": "8 µg/mL"}
{"Compound": "CO[C@H]1/C=C/O[C@@]2(C)Oc3c(C)c(O)c4c(O)c(c(/C=N/N5CCN(C)CC5)c(O)c4c3C2=O)NC(=O)/C(C)=C\\C=C\\[C@H](C)[C@H](O)[C@@H](C)[C@@H](O)[C@@H](C)[C@H](OC(C)=O)[C@@H]1C", "assay": "broth dilution", "test system": "ATCC700603", "MIC": "10 µM"}
{"Compound": "CC1=NN(CNc2ccccc2[N+](=O)[O-])C(=O)C1=NNn1c(-c2ccccc2)nc2ccccc2c1=O", "assay": "broth dilution", "setting": "24 h", "MIC": "50.4 µM"}
{"Compound": "CCn1cc(C(=O)O)c(=O)c2cc(F)c(N3CCNCC3)cc21", "assay": "broth dilution", "test system": "ATCC43816", "MIC": "2 µM"}
{"Compound": "O=C(Nc1ccc(S(=O)(=O)c2nccs2)cc1)c1cc(N=Nc2nccs2)ccc1O", "assay": "broth dilution", "MIC": "100 µg/mL"}
{"Compound": "CN(C)[C@@H]1C(O)=C(C(N)=O)C(=O)[C@@]2(O)C(O)=C3C(=O)c4c(cc5ccc(CN6CC(C#N)C6)cc5c4O)C[C@H]3C[C@@H]12", "assay": "broth dilution", "test system": "ATCC13883", "MIC": "16 µg/mL"}
{"Compound": "NC[C@H]1O[C@H](O[C@H]2[C@H](O)[C@@H](O[C@H]3O[C@H](CO)[C@@H](O)[C@H](N)[C@H]3O)[C@H](N)C[C@@H]2N)[C@H](N)C[C@@H]1O", "assay": "broth dilution", "test system": "ATCC700603", "MIC": "1.3 µM"}
{"Compound": "CNC(=O)c1cc(Oc2ccc(NC(=O)Nc3ccc(Cl)c(C(F)(F)F)c3)cc2)ccn1", "test system": "DSM30104", "MIC": "> 100 µM"}
{"Compound": "CC1=NN(CNC(=O)c2ccccc2)C(=O)C1=NNn1c(-c2ccccc2)nc2ccccc2c1=O", "assay": "broth dilution", "setting": "24 h", "MIC": "51.9 µM"}
{"Compound": "CO[C@H]1/C=C/O[C@@]2(C)Oc3c(C)c(O)c4c(O)c(c(/C=N/N5CCN(C)CC5)c(O)c4c3C2=O)NC(=O)/C(C)=C\\C=C\\[C@H](C)[C@H](O)[C@@H](C)[C@@H](O)[C@@H](C)[C@H](OC(C)=O)[C@@H]1C", "test system": "ATCC13882", "MIC": "16 µg/mL"}
{"Compound": "O=C(N[C@H](CO)[C@H](O)c1ccc([N+](=O)[O-])cc1)C(Cl)Cl", "assay": "broth dilution", "test system": "ATCC700603", "MIC": "80 µM"}
{"Compound": "NC1CCCCc2c1[nH]c1ccc(Br)cc21 (centres unmarked)", "assay": "broth dilution", "test system": "ATCC10031", "MIC": "16 µg/mL"}
{"Compound": "CC1(C)S[C@@H]2[C@H](NC(=O)COc3ccccc3)C(=O)N2[C@H]1C(=O)O", "setting": "18 h, clinical isolate", "MIC": "> 128 µg/mL"}
{"Compound": "C[C@@H]1O[C@@H]1P(=O)(O)O", "assay": "broth dilution", "test system": "ATCC700603", "MIC": "80 µM"}
{"Compound": "CCCCCCC#Cc1cncc(-c2nnc(SCc3ccc(Cl)cc3)n2C)c1", "MIC": "≥ 20 µg/mL"}
{"Compound": "CC[C@H]1OC(=O)[C@H](C)[C@@H](O[C@H]2C[C@@](C)(OC)[C@@H](O)[C@H](C)O2)[C@H](C)[C@@H](O[C@@H]2O[C@H](C)C[C@H](N(C)C)[C@H]2O)[C@](C)(O)C[C@@H](C)C(=O)[C@H](C)[C@@H](O)[C@]1(C)O", "assay": "broth dilution", "test system": "ATCC700603", "MIC": "160 µM"}
{"Compound": "CCCCCCC#Cc1cncc(-c2nnc(SCc3ccc(Cl)c(F)c3)n2C)c1", "MIC": "≥ 20 µg/mL"}
{"Compound": "O=C1NN=C(N=Cc2ccccc2O)C1=NNn1c(-c2ccccc2)nc2ccccc2c1=O", "assay": "broth dilution", "setting": "24 h", "MIC": "55.4 µM"}
{"Compound": "C[C@H]1[C@H](NC(=O)/C(=N\\OC(C)(C)C(=O)O)c2csc(N)n2)C(=O)N1S(=O)(=O)O", "assay": "broth dilution", "test system": "ATCC700603", "MIC": "0.63 µM"}
